Source: PubChem
NadD block – inhibitors of Staphylococcus aureus NadD | purified NadD enzyme, colorimetric absorbance read-out | 360,000 compounds, 0.78% hits | inhibition, % at 20 µM; in the data active = inhibition above about 26%
DNMT1 inh – DNMT1 (human) enzyme inhibition; DNMT1 molecular beacon, Hinp1I cleavage, fluorescence; P26358; inhibition (reported as % activation of signal), % at 10 µM; 360,000 compounds, 0.83% hits; in the data active = inhibition above about 50%
SUMO1-SIM PPI – alters human SUMO1 binding to SIM partners; P63165; inhibition, % at 20 µM; 360,000 compounds, 0.33% hits; SUMO1 binding to a labelled peptide, TR-FRET, 1 h; in the data active = inhibition above about 37%
Target sequence (P63165 whole entry, looked up): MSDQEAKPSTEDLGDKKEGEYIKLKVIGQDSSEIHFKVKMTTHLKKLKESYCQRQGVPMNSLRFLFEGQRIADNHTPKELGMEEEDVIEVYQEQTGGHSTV
LMPTP inh – LMPTP (human) inhibition | recombinant LMPTP-A, OMFP fluorogenic substrate, fluorescence intensity | P24666 | 360,000 compounds, 0.22% hits | inhibition, % at 20 µM;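 active = compounds that cut the enzyme signal by at least half of the control window in the single-dose screen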
Target sequence (P24666 whole entry, looked up): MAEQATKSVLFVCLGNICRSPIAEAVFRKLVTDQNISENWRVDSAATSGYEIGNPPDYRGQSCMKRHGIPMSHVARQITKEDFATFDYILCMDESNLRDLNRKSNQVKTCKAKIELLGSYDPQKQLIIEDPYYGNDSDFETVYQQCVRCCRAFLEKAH
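material = LMPTP-A | quantity = 0.625 nM enzyme | reagent = OMFP substrate, 400 µM final | buffer or medium = Bis-Tris pH 6.0, DTT, detergent | detection = endpoint fluorescence intensity from OMFP dephosphorylation | dosing = single 20 µM dose | read-out basis = % inhibition relative to no-enzyme and uninhibited control wells | control set = no-enzyme and uninhibited controls | timing = 50 min at room temperature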
Scp1 inh – Scp-1 (human) phosphatase inhibition; AID 493091; 340,000 compounds, 0.88% hits; Q9GZU7; inhibition, % at 20 µM; Recombinant Scp1, phosphopeptide, malachite green phosphate absorbance;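 active = inhibition above about 50% at 20 µM, limit read from the data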
Target sequence (Q9GZU7 76-261 limits assumed): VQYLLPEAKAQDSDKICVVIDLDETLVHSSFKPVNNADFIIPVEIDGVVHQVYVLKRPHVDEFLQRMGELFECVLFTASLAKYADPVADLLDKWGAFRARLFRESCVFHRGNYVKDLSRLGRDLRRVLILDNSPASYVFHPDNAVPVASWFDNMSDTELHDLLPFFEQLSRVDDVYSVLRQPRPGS
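assay system = SCP-1 phosphatase catalytic domain, residues 76-261 | buffer or medium = 50 mM Tris acetate pH 5.5, 0.005% Tween-20, 10 mM MgCl2 | incubation = enzyme reaction 45 min at room temperature, colour 5 min, stabilisation 30 min | signal = Phosphate-binding colour reagent, absorbance read at 630 nm | measure = % inhibition at 20 µM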
STEP block – STEP (human) phosphatase inhibition | 360,000 compounds, 0.25% hits | AID 588621 | P54829 | recombinant STEP, OMFP fluorogenic substrate, fluorescence | inhibition, % at 20 µM;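 active = inhibition at 20 µM, scaled per plate between control wells, above about 37%, limit read from the data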
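Assay system: isolated STEP enzyme. Buffer or medium: pH 6.0 Bis-Tris with DTT and Tween 20. Also added: fluorogenic phosphatase substrate OMFP at 25 µM final. Dosing: 20 µM, 1% DMSO. Timing: 20 min reaction, room temperature, in the dark. Measured by: fluorescence intensity, excitation 480 nm, emission 540 nm. Evaluation: normalized % inhibition.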
Scp-1 conf – confirmation of human Scp-1 phosphatase inhibitors | shares compounds with Scp1 inh | recombinant SCP-1 catalytic domain, phosphate release, malachite green absorbance | inhibition, % at 20 µM | 2,500 compounds, 61% hits | AID 540281
Scp-1 MG ctr – interferes with malachite green readout, flagging false Scp-1 hits. 2,500 tested, under 10 active. shares compounds with Scp1 inh. apparent inhibition (interference), % at 20 µM. Colorimetric interference counterscreen, malachite green absorbance 630 nm;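 also: compounds added after enzyme reaction finished so only phosphate colour detection is probed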
Scp-1 Tm shift – Scp-1 (human) binding by thermal shift; shares compounds with Scp1 inh; Recombinant SCP1, Sypro Orange thermal shift Tm; thermal shift relative to vanadate control, % at 40 µM; 1,500 compounds, 25% hits; AID 540329;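 active = substances whose mean melting-temperature shift, as a percentage of the reference inhibitor's shift, reaches about 5.3%, limit read from the data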
DNMT1 interf DR – counter-screen for DNMT1 inhibitors: spectral interference, dose response; shares compounds with DNMT1 inh; AID 602382; molecular beacon fluorescence; IC50, µM; 200 tested, under 10 active; call rule not given here
DNMT1 confirm – DNMT1 inhibition confirmation, single concentration; shares compounds with DNMT1 inh; DNMT1 molecular beacon HinP1I cleavage, fluorescence; inhibition, % at 10 µM; 2,300 compounds, 8% hits;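 active = average inhibition of at least 30% in the single-concentration confirmation test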
DNMT1 interf – counter-screen for DNMT1 inhibitors: spectral interference; shares compounds with DNMT1 inh; DNMT1 molecular beacon spectral interference counterscreen, fluorescence 485/520; activation (fluorescence interference), % at 10 µM; 2,300 compounds, 1% hits;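 active = activation of at least 30% at 10 µM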;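 also: DNMT1 catalytic domain with a HinP1I cleavage step and a FAM/dabcyl DNA beacon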
NadD inh conf – NadD (S. aureus) inhibition, single concentration confirmation; purified S. aureus NadD, colorimetric enzyme assay; 2,000 compounds, 13% hits; inhibition, % at 20 µM; shares compounds with NadD block; in the data active = inhibition mostly above about 42%, no sharp cut-off; inactive = mostly below about 42%
Each line names hits and unclear results; the compound was inactive in the other large screens (follow-up assays come after a bar, where shown); ! = not active in a repeat. Hits are enriched below; roughly 2.4% of the tested compounds scored in any of these assays.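 The calls were made as follows, unless noted: active = inhibition of at least 30% at 20 µM; inactive = the rest.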

Cc1cccc(C(=O)N=c2c(C#N)cc3c(=O)n4cccc(C)c4nc3n2Cc2ccco2)c1	NadD block 42.0, DNMT1 inh 50.9!, SUMO1-SIM PPI 51.0!, Scp1 inh 84.7! | Scp-1 conf 45.9 | Scp-1 MG ctr inactive | Scp-1 Tm shift 14.7 | DNMT1 confirm inactive | DNMT1 interf inactive | NadD inh conf inactive
O=C(COc1cccnc1[N+](=O)[O-])Nc1ccc(N2CCOCC2)cc1	none
CC(=O)C1CCC2C3CCC4=CC(=O)C=CC4(C)C3C(=O)CC12C (stereo unspecified)	none
CN(CCc1ccccn1)C(=S)Nc1ccc(Cl)cc1Cl	none
CC1(C(=O)N2CC3(CC(c4cccc(NC(=O)COc5ccc(Cl)cc5)c4)=NO3)C[C@@H]2C(N)=O)CC1 (stereo partly specified)	none
Cc1cccn2c(=O)c3cc(C#N)c(=NC(=O)c4ccccc4)n(Cc4ccco4)c3nc12	NadD block 32.0!, Scp1 inh 87.2 | Scp-1 conf inactive | Scp-1 MG ctr inactive | NadD inh conf inactive
CCOC(=O)c1c(NC(=O)CSc2nnc(-c3c[nH]c4ccccc34)n2C)sc2c1CCCC2	NadD block 33.0, Scp1 inh 52.6 | Scp-1 conf 32.1 | Scp-1 MG ctr inactive | Scp-1 Tm shift inactive | NadD inh conf inactive
O=C(COC(=O)c1ccccc1Br)NCCC1=CCCCC1	none
Cc1ccc(C(=O)NN2CC(O)=C(c3nc(-c4cccc([N+](=O)[O-])c4)cs3)C2=N)cc1	NadD block 33.4, DNMT1 inh 79.5, Scp1 inh 75.3 | Scp-1 conf 43.4 | Scp-1 MG ctr inactive | Scp-1 Tm shift 6.1 | DNMT1 interf DR inactive | DNMT1 confirm 38.9 | DNMT1 interf inactive | NadD inh conf inactive
O=C(Nc1ccc2oc(-c3cccnc3)nc2c1)c1ccc2c(c1)OCCO2	NadD block 33.1, LMPTP inh 53.7, Scp1 inh 51.8 | Scp-1 conf 44.6 | Scp-1 MG ctr inactive | Scp-1 Tm shift inactive | NadD inh conf inactive
COc1cc(NC(=O)c2cccs2)c(C(=O)OCC(=O)NC(=O)NC(C)(C)C)cc1OC	none
Cc1noc(C)c1S(=O)(=O)Nc1ccc2c(c1)C(=O)N([C@H](C)CO)C[C@H](C)[C@@H](CN(C)C(=O)Nc1ccc(C(F)(F)F)cc1)O2	none
CCc1nc2sc3ccccc3c(=O)c2c(=O)n1Cc1ccco1	DNMT1 inh 88, LMPTP inh 58 | DNMT1 confirm inactive | DNMT1 interf inactive
O=C(O)CCc1ccc(S(=O)(=O)Nc2cc(C(F)(F)F)ccc2N2CCCC2)cc1	DNMT1 inh 53 | DNMT1 interf DR inactive | DNMT1 confirm 76 | DNMT1 interf inactive
CCC(=O)N1CCN(c2cc3c(cc2F)c(=O)c(C(=O)O)cn3CC)CC1	none
CCc1nnc(NC(=O)C2CCN(c3nccc(C)n3)CC2)s1	none
Cc1csc(NC(=O)c2cc(-c3ccco3)nc3ccccc23)n1	NadD block 75.3, DNMT1 inh 95.7, Scp1 inh 70.0 | Scp-1 conf 52.8 | Scp-1 MG ctr inactive | Scp-1 Tm shift 10.9 | DNMT1 confirm inactive | DNMT1 interf inactive | NadD inh conf 52.9
Cc1cc(C)n(CCN(C)Cc2cn[nH]c2-c2ccc(F)cc2F)n1	none
COc1cc(/C=N\Nc2ccc([N+](=O)[O-])cc2)ccc1OCC(=O)Nc1ccc(C)c(C)c1	none
Cc1ncc2c(c1OC(=O)c1ccccc1)COC(C)(C)OC2	none
CCOC(=O)C1=C(O)/C(=C/c2ccc(CNC(=O)C(=O)Nc3ccc(C)cc3)o2)N=C1C	NadD block 45.5, DNMT1 inh 90.0, Scp1 inh 69.4 | Scp-1 conf inactive | Scp-1 MG ctr inactive | DNMT1 confirm inactive | DNMT1 interf inactive | NadD inh conf inactive
COc1ccc2oc(=O)c(C(=O)NCc3cccnc3)cc2c1	DNMT1 inh 51 | DNMT1 confirm inactive | DNMT1 interf inactive
C/C=C/C(=O)N1CC2(CC(c3cccc(NC(=O)COc4ccc(Cl)cc4)c3)=NO2)C[C@@H]1C(N)=O (stereo partly specified)	none
Cn1cc(CN2C[C@H]3CC[C@H]2C3)c(-c2ccccc2F)n1	DNMT1 inh 58 | DNMT1 confirm inactive | DNMT1 interf inactive
Cc1ccc2nsnc2c1S(=O)(=O)NCc1ccc2c(c1)OCO2	none
Cc1ccc(-n2c(=O)c3cc4c(=O)n(-c5ccc(C)c(C)c5)c(=O)c4c(C(=O)c4ccc(C(=O)O)cc4)c3c2=O)cc1C	NadD block 33.9, SUMO1-SIM PPI 89.8, LMPTP inh 83.2, Scp1 inh 90.9, STEP block 96.6 | Scp-1 conf 74.6 | Scp-1 MG ctr inactive | Scp-1 Tm shift 10.4 | NadD inh conf inactive
O=C(N/N=C/c1ccco1)c1cccc(N2Cc3ccccc3C2)c1	NadD block 34.8, DNMT1 inh 79.6, Scp1 inh 79.3 | Scp-1 conf 45.5 | Scp-1 MG ctr inactive | Scp-1 Tm shift 10.8 | NadD inh conf inactive
COC(=O)c1c(NC(=O)/C=C/C(=O)O)sc(Cc2ccccc2)c1C	none
C=CCn1c(SCC(=O)NCc2ccco2)nc2ccccc2c1=O	none
Cn1c(C(=O)NC2CCCCC2)cc2c(=O)n3ccccc3nc21	none
COC(C[C@H](O)CC(=O)[C@H](C)OCc1ccccc1)OC	none
COc1ccccc1C(=O)NNC1CC(=O)N(c2ccc3c(c2)OCCO3)C1=O (stereo unspecified)	none | Scp-1 conf inactive | Scp-1 MG ctr inactive
O=C(CCc1nc2ccccc2c(=O)[nH]1)NNC(=O)c1ccc(Cl)cc1	none
CC(C)c1cccc(-c2ccc3c(c2)S(=O)(=O)c2cccc(C(=O)NCc4ccco4)c2C3=O)c1	NadD block 33.8, Scp1 inh 67.9 | Scp-1 conf 48.8 | Scp-1 MG ctr inactive | Scp-1 Tm shift 10.6 | NadD inh conf inactive
